ChEMBL document CHEMBL1126293, “Substrate specificity of isopenicillin N synthase” (J Med Chem, 1992)

Assays:
[1] = Antibiotic activity against Micrococcus luteus (ATCC 9341 strain); assay type: functional
Outline: (§1)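 Peptides at 0.3 mM incubated with purified IPNS in Tris-HCl pH 8.0 containing KCl, MgSO4, FeSO4, ascorbate and DTT, at 25 °C for 2–20 min in quadruplicate, then stopped with ethanol. Samples with and without penicillinase went into wells on M. luteus ATCC 9341 lawns, incubated overnight at 37 °C, and inhibition zones were read. Peptides giving no product were retested for 1 h at 3 mM.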

[2] = target: T1, Regulatory protein BlaR1 (Bacillus licheniformis) (UniProt P12287); assay: Beta-lactamase induction in Bacillus licheniformis
T1 sequence (whole entry): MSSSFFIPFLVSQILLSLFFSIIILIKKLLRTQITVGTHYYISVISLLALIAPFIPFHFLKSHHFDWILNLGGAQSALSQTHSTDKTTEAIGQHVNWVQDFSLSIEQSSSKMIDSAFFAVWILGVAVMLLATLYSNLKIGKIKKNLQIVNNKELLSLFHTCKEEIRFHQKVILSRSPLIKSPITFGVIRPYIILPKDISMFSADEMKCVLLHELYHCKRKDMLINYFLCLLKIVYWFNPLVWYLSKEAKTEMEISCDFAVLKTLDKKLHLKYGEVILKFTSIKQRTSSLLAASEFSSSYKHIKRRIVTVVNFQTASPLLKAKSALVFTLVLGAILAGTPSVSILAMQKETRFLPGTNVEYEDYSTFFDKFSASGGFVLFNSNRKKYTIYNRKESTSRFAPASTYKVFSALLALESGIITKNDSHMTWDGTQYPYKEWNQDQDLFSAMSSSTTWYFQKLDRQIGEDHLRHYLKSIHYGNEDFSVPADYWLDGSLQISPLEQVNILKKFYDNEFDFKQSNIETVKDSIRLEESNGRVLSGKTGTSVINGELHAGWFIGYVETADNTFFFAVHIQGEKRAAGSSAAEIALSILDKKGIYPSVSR
Outline: (§2)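 Ethanol-stopped IPNS reactions (peptide 0.3 mM, 25 °C) were mixed 1:1 with log-phase B. licheniformis ATCC 14580 diluted to 30 Klett units and incubated for 2 h at 30 °C. Tylosin was added, then after 15 min nitrocefin, with A492 read over 30 min. β-Lactam was quantified by β-lactamase synthesis relative to penicillin G.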

[3] = target: T2, Isopenicillin N synthase (Penicillium chrysogenum) (UniProt P08703); assay: Anti-micrococcus luteus activity was tested for inhibition of isopenicillin N synthetase.; details: Penicillium chrysogenum (Penicillium notatum)
T2 sequence (whole entry): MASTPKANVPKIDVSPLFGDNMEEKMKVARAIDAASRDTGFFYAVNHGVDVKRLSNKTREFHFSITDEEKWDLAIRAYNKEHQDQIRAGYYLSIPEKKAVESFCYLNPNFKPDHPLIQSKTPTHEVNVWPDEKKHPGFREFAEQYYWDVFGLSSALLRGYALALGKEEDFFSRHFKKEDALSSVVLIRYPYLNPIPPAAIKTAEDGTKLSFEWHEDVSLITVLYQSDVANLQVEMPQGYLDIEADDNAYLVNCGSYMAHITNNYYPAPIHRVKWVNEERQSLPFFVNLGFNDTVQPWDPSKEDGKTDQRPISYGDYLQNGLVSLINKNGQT
Outline: (§3)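 Peptide added at a known amount to a standard IPNS reaction mixture with ACV as substrate before starting the reaction with enzyme. Applied to peptides not converted to an anti-M. luteus product. Percent inhibition derived from the ratio of reaction rates with and without the peptide.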

Micrococcus luteus [4] = assay: In vitro antibiotic activity against Micrococcus luteus(ATCC 9341 stain).; assay type: functional, organism-based; outline: as §1
[5] = target: T2, Isopenicillin N synthase (Penicillium chrysogenum); assay: Anti Micrococcus luteus activity was tested for inhibition of Isopenicillin N synthetase (isopenicillin N synthase); yes; outline: as §3
Micrococcus luteus [6] = assay: The compound was tested for the antibiotic activity against Micrococcus luteus(ATCC 9341 stain); no; assay type: functional, organism-based; outline: as §1
[7] = target: T1, Regulatory protein BlaR1 (Bacillus licheniformis); assay: The compound was tested for Beta-lactamase induction in B. licheniformis; +; outline: as §2
[8] = target: T2, Isopenicillin N synthase (Penicillium chrysogenum); assay: Anti Micrococcus luteus activity was tested for inhibition of IPNS (isopenicillin N synthase); no; outline: as §3

Compound	Beta-lactamase induction [2]	Activity [3]	Activity [5]	Antibiotic activity [1]	also measured
CC(C)[C@@H](NC(=O)[C@H](CSSC[C@H](NC(=O)CCC[C@H](N)C(=O)O)C(=O)N[C@@H](C(=O)O)C(C)C)NC(=O)CCC[C@H](N)C(=O)O)C(=O)O	+	No activity			Antibiotic activity (Micrococcus luteus [4]): Yes
N[C@@H](CCCC(=O)N[C@@H](CSSC[C@H](NC(=O)CCC[C@H](N)C(=O)O)C(=O)NC(C(=O)O)C(C(F)(F)F)C(F)(F)F)C(=O)NC(C(=O)O)C(C(F)(F)F)C(F)(F)F)C(=O)O (stereo in doubt; 62)			Yes	No activity	
N[C@@H](CCCC(=O)N[C@@H](CSSC[C@H](NC(=O)CCC[C@H](N)C(=O)O)C(=O)N[C@H](C(=O)O)C(C(F)(F)F)C(F)(F)F)C(=O)N[C@H](C(=O)O)C(C(F)(F)F)C(F)(F)F)C(=O)O			Yes	No activity	
CC(O)[C@@H](NC(=O)C(CSSCC(NC(=O)CCC[C@H](N)C(=O)O)C(=O)N[C@@H](C(=O)O)C(C)O)NC(=O)CCC[C@H](N)C(=O)O)C(=O)O (stereo partly specified)		No activity			Antibiotic activity (Micrococcus luteus [6]): No activity
CC(C)[C@@H](NC(=O)[C@H](CS)NC(=O)CCC[C@H](N)C(=O)O)C(=O)O	+	No activity			
CC(C)[C@@H](NC(=O)[C@@H](CS)NC(=O)CCC[C@H](N)C(=O)O)C(=O)O	+	No activity		No activity	
CC(C)[C@@H](NC(=O)[C@H](CSSC[C@H](NC(=O)CCCCN)C(=O)N[C@@H](C(=O)O)C(C)C)NC(=O)CCCCN)C(=O)O					Beta-lactamase induction [7]: +; Activity [8]: No activity; Antibiotic activity (Micrococcus luteus [4]): Yes
CC(C)[C@@H](NC(=O)[C@H](CSSC[C@H](NC(=O)[C@@H]1CCCN1)C(=O)N[C@@H](C(=O)O)C(C)C)NC(=O)[C@@H]1CCCN1)C(=O)O				No activity	Activity [8]: No activity
CC(C)[C@@H](NC(=O)[C@H](CSSC[C@H](NC(=O)CCCCCN)C(=O)N[C@@H](C(=O)O)C(C)C)NC(=O)CCCCCN)C(=O)O	+	No activity			Antibiotic activity (Micrococcus luteus [4]): Yes
N[C@@H](CCCC(=O)NC(CSSCC(NC(=O)CCC[C@H](N)C(=O)O)C(=O)N[C@H](Cc1c[nH]c2ccccc12)C(=O)O)C(=O)N[C@H](Cc1c[nH]c2ccccc12)C(=O)O)C(=O)O (stereo partly specified)			Yes	No activity	
N[C@@H](CCCC(=O)NC(CSSCC(NC(=O)CCC[C@H](N)C(=O)O)C(=O)N[C@H](Cc1ccc(O)cc1)C(=O)O)C(=O)N[C@H](Cc1ccc(O)cc1)C(=O)O)C(=O)O (stereo partly specified)			Yes		Antibiotic activity (Micrococcus luteus [6]): No activity
CC(C)[C@@H](NC(=O)[C@H](CSSC[C@H](NC(=O)c1cccc(C(N)C(=O)O)c1)C(=O)N[C@@H](C(=O)O)C(C)C)NC(=O)c1cccc(C(N)C(=O)O)c1)C(=O)O (stereo partly specified)	+	No activity			Antibiotic activity (Micrococcus luteus [4]): Yes
N[C@@H](CCCC(=O)NC(CSSCC(NC(=O)CCC[C@H](N)C(=O)O)C(=O)N[C@H](CCl)C(=O)O)C(=O)N[C@H](CCl)C(=O)O)C(=O)O (stereo partly specified)			Yes	No activity	

Continued, in another order:

Beta-lactamase induction [2]	Activity [3]	Activity [5]	Compound	Antibiotic activity [1]	also measured
+	No activity		CC(C)[C@@H](NC(=O)[C@H](CSSC[C@H](NC(=O)OCc1ccccc1)C(=O)N[C@@H](C(=O)O)C(C)C)NC(=O)OCc1ccccc1)C(=O)O	No activity	
+	No activity		CC(C)[C@@H](NC(=O)[C@H](CSSC[C@H](NC(=O)C(N)c1cccc(C(=O)O)c1)C(=O)N[C@@H](C(=O)O)C(C)C)NC(=O)C(N)c1cccc(C(=O)O)c1)C(=O)O (stereo partly specified)	No activity	
+	No activity		CC(C)[C@@H](NC(=O)[C@H](C)NC(=O)CCC[C@H](N)C(=O)O)C(=O)O	No activity	
		Yes	CC(C)[C@@H](NC(=O)[C@@H](N)CSSC[C@H](N)C(=O)N[C@@H](C(=O)O)C(C)C)C(=O)O	No activity	
+	No activity		CC(C)[C@@H](NC(=O)[C@H](CSSC[C@H](NC(=O)Cc1cccc(N)c1)C(=O)N[C@@H](C(=O)O)C(C)C)NC(=O)Cc1cccc(N)c1)C(=O)O		Antibiotic activity (Micrococcus luteus [4]): Yes
+	No activity		CC(C)[C@@H](NC(=O)[C@H](CSSC[C@H](NC(=O)CCCCCCN)C(=O)N[C@@H](C(=O)O)C(C)C)NC(=O)CCCCCCN)C(=O)O		Antibiotic activity (Micrococcus luteus [4]): Yes
+	No activity		CC(C)[C@@H](NC(=O)[C@H](CS)NC(=O)Cc1ccc(O)cc1)C(=O)O	No activity	
		Yes	N[C@@H](CCCC(=O)N[C@@H](CSSC[C@H](NC(=O)CCC[C@H](N)C(=O)O)C(=O)NC(C(=O)O)C(C(F)(F)F)C(F)(F)F)C(=O)NC(C(=O)O)C(C(F)(F)F)C(F)(F)F)C(=O)O (stereo in doubt; 63)	No activity	
+	No activity		CC(C)[C@@H](NC(=O)[C@H](CS)NC(=O)CCC[C@@H](N)C(=O)O)C(=O)O		Antibiotic activity (Micrococcus luteus [4]): Yes
+	No activity		CC(C)[C@@H](NC(=O)[C@H](CO)NC(=O)CCC[C@H](N)C(=O)O)C(=O)O	No activity	
		Yes	N[C@@H](CCCC(=O)N[C@@H](CS)C(=O)NCC(=O)O)C(=O)O	No activity	
